Two compounds from ChEMBL document CHEMBL1128727, “Characterization of a class of peptide boronates with neutral P1 side chains as highly selective inhibitors of thrombin” (J Med Chem, 1995) can be followed below.

Experiment [1] is described as follows: Binding affinity against protein Ca. In outline: (§1)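 Chromogenic pNA assays used human plasma factor Xa with S-2222, human plasmin with S-2251, human kidney urokinase with S-2444, and human plasma activated protein C with S-2366. Rates were read over 2 min at 25 °C. A 2 h enzyme–inhibitor preincubation tested for slow binding. For non-slow binders, Ki came from Lineweaver–Burk plots at five substrate levels over a 10-fold range around Km, using at least five points in duplicate.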

The next experiment concerns the target T1, Cathepsin G (Homo sapiens, UniProt P08311).
T1 sequence (P08311 whole entry): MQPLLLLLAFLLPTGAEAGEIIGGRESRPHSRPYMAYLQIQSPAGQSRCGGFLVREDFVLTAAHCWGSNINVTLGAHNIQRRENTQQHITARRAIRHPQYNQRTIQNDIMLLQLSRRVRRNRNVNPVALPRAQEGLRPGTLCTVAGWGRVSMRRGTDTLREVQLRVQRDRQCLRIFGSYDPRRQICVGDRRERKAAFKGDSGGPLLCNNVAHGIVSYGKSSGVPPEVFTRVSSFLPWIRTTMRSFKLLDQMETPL
Briefly: Binding affinity against cathepsin G.

In experiment [2] the target is Plasma kallikrein (Homo sapiens) (UniProt P03952). Put plainly: Binding affinity against plasma kallikrein.
The target of the next experiment is Coagulation factor X (Homo sapiens, UniProt P00742). Briefly: Binding affinity against Coagulation factor X. In outline:
as §1

For experiment [3], the target named is T2, Plasminogen (Homo sapiens, UniProt P00747). Put plainly: Binding affinity against plasmin. Put shortly:
as §1

Experiment [4] has as its target T3, Prothrombin (Homo sapiens, UniProt P00734). Put plainly: Binding affinity against alpha thrombin. Put shortly: (§2)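 Human α-thrombin or human γ-thrombin was assayed with S-2238 (H-D-Phe-Pip-Arg-pNA), with velocity measured over 2 min at 25 °C. A 2 h preincubation screened for slow binding. For competitive inhibitors, Ki came from Lineweaver–Burk plots at five substrate concentrations over 10-fold around Km; slow binders were fitted to the slow-binding rate equations. At least five points were run in duplicate.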

For the next experiment, the target named is Chymotrypsinogen A (Bos taurus, UniProt P00766). Briefly: Binding affinity against Chymotrypsin. In outline:
(§3)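 Enzymes: bovine pancreatic α-chymotrypsin with S-2586 (MeO-Suc-Arg-Pro-Tyr-pNA), human plasma kallikrein with S-2288, porcine pancreatic elastase with Suc-Ala-Ala-Ala-pNA, and bovine pancreatic trypsin. Initial velocity was read at 25 °C over 2 min. A 2 h preincubation was used to screen for slow binding. For competitive inhibitors, Ki came from Lineweaver–Burk plots at five substrate concentrations spanning 10-fold around Km, using at least five points in duplicate.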

Experiment [5] addresses T3, Prothrombin. Briefly: Binding affinity against gamma thrombin. In outline: as §2
The next experiment has as its target T4, Serine protease 1 (Bos taurus, UniProt P00760).
T4 sequence (P00760 whole entry): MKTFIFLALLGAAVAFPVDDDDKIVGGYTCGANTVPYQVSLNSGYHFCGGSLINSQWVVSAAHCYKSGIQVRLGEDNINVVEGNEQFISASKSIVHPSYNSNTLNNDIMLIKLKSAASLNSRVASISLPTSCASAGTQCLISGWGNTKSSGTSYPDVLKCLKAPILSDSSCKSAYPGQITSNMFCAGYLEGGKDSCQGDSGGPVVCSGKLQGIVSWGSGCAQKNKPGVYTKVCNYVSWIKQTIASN
Put plainly: Binding affinity against Trypsin. Put shortly: as §3

Experiment [6] addresses T3, Prothrombin. Put plainly: Binding affinity against thrombin. Put shortly:
as §2

The target in experiment [7] is Urokinase-type plasminogen activator (Homo sapiens, UniProt P00749). Briefly: Binding affinity against Urokinase plasminogen activator. Put shortly:
as §1

For experiment [8], the target named is T2, Plasminogen. Briefly: Binding affinity against Plasmin. Put shortly: as §1
Experiment [9] can be described thus: Concentration of inhibitor required to produce a 2-fold prolongation in activated partial Thromboplastin time (APTT) in human plasma. The class given is functional. Put shortly:
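Pooled citrated normal human plasma, APTT reagent and inhibitor were incubated for 5 min at 37 °C. Clotting was started with CaCl2 from a 25 mM aqueous solution and timed on a coagulometer. The inhibitor concentration that doubled the APTT was determined in duplicate.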

Experiment [10] addresses T3, Prothrombin. Briefly: Concentration of inhibitor required to produce a 2-fold prolongation in Thrombin time (TT). In outline: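 Pooled citrated normal human plasma was incubated with inhibitor for 1 min at 37 °C; the inhibitor was serially diluted in buffer from a DMSO stock. Human α-thrombin was then added from a 5 units/mL solution in 50 mM sodium phosphate, 0.1% PEG, pH 7.4. Clotting was timed on a coagulometer, and the concentration that doubled the thrombin time was determined in duplicate.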

T2 sequence (P00747 97-580 limits assumed): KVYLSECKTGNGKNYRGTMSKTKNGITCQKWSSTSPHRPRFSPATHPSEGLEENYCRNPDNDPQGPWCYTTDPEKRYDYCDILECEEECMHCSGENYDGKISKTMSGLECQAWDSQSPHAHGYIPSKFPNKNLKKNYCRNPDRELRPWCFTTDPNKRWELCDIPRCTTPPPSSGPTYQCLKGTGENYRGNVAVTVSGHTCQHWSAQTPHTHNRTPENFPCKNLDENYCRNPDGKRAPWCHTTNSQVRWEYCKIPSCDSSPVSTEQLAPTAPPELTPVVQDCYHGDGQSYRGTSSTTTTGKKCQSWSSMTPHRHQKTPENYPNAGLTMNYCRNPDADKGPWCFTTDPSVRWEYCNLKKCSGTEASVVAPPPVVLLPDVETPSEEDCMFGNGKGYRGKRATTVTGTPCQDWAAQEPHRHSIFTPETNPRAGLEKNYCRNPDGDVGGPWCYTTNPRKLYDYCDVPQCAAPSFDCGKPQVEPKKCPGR
T2 sequence (P00747 581-810 limits assumed): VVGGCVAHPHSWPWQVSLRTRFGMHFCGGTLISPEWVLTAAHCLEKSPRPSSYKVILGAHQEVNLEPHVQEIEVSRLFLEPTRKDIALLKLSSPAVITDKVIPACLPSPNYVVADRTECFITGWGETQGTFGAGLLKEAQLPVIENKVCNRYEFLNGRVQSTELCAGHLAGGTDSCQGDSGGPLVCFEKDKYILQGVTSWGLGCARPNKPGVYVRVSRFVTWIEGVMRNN
Plasma kallikrein (Homo sapiens), sequence (P03952 whole entry, looked up): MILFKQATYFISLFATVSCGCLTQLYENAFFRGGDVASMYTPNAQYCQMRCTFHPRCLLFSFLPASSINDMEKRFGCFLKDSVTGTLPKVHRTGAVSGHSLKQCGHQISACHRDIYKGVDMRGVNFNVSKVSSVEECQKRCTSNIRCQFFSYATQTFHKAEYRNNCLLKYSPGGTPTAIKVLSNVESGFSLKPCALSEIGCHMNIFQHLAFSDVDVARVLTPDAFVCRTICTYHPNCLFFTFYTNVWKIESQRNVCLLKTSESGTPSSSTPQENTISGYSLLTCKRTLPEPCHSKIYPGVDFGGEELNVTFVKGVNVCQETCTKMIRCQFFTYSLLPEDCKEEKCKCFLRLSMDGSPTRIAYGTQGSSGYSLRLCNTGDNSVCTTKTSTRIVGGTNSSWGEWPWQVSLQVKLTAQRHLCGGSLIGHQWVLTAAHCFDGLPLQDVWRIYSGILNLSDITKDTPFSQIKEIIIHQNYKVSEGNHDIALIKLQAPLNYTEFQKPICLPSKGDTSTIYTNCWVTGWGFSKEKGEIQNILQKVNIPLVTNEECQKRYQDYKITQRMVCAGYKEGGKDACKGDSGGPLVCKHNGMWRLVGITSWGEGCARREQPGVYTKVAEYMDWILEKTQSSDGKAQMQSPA
Coagulation factor X, sequence (P00742 41-179 limits assumed): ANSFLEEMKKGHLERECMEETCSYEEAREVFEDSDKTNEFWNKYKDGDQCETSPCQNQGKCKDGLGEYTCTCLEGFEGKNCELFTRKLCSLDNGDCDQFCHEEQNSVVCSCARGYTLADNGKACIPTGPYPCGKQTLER
Coagulation factor X, sequence (P00742 235-488 limits assumed): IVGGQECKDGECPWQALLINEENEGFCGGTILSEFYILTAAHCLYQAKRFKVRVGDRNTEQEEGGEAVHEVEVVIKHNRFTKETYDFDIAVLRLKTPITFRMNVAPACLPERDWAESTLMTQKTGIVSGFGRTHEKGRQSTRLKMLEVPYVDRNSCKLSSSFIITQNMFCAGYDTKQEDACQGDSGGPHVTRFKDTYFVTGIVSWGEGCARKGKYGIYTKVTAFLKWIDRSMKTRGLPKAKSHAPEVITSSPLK

Regarding `CCCCCC(NC(=O)[C@@H]1CCCN1C(=O)[C@@H](NC(=O)OCc1ccccc1)C(c1ccccc1)c1ccccc1)B1O[C@@H]2CC3CC(C3(C)C)[C@]2(C)O1` (stereo partly drawn), the Ki was 53 µM in experiment [1]; 14.3 µM at Cathepsin G; 160 µM in experiment [2]; 13 µM at Coagulation factor X; 24 µM at Plasminogen [3]; 0.042 µM on Prothrombin [4]. The inhibitory constant (Ki) on Chymotrypsinogen A stood at 1.2 µM; at Prothrombin [5], 0.027 µM; at Serine protease 1, 0.45 µM; on Prothrombin [6] it was 0.042 µM; in experiment [7], 540 µM.
In the case of `CCC(C)(C)C(NC(=O)[C@@H]1CCCN1C(=O)[C@@H](NC(=O)OCc1ccccc1)C(c1ccccc1)c1ccccc1)B1O[C@@H]2CC3CC(C3(C)C)[C@]2(C)O1` (stereo partly drawn), the Ki in [1] was over 63 µM; on Plasminogen [8], 17 µM; in experiment [2], over 63 µM; at Plasminogen [3] it was 17 µM; on Prothrombin [4], 0.028 µM; on Chymotrypsinogen A, 2.89 µM. For the same compound, the Ki was 0.034 µM on Prothrombin [5], 0.56 µM on Serine protease 1, 0.082 µM at Prothrombin [6] and over 63 µM in experiment [7]. The APTT in experiment [9] amounted to 50 µM. At Prothrombin [10], this compound had a TT of 21 µM.
